Measurements: ChEMBL document CHEMBL1250448, “Inhibitor hijacking of Akt activation” (Nat Chem Biol, 2009)

Legend:
[1] = target: T1, Serine/threonine-protein kinase Sgk3 (Homo sapiens) (UniProt Q96BR1); experiment: Inhibition of SGKL at 1 uM in presence of 10 uM ATP by Select Screen kinase assay relative to untreated control
T1 sequence (whole entry): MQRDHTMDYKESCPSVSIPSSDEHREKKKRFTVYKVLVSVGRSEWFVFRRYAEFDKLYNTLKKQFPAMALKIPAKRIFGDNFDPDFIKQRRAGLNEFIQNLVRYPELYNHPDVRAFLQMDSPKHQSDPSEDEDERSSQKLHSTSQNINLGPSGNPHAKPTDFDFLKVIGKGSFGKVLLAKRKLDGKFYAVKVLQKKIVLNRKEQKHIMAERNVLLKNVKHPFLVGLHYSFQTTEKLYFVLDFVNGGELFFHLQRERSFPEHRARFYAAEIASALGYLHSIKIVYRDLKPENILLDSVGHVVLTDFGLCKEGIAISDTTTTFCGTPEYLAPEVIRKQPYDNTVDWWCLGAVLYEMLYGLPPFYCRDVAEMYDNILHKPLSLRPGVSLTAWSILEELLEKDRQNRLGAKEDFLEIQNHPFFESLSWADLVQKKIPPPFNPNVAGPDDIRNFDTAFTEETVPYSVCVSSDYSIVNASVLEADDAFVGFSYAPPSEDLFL
Outline: (§1)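 Commercial SelectScreen profiling panel of 220 purified kinases. Each kinase was tested at a single inhibitor concentration of 1 μM, and activity was expressed as percent inhibition.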

[2] = system: Serine/threonine-protein kinase B-raf (Homo sapiens), P15056 [V600E]; experiment: Inhibition of BRAF V599E mutant at 1 uM in presence of 100 uM ATP by Select Screen kinase assay relative to untreated control
Outline: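 Single-point screen at 1 μM against a panel of 220 purified kinases, run by Invitrogen staff as a SelectScreen profiling service. Read-out is percent inhibition of kinase activity.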

[3] = target: NT-3 growth factor receptor (Homo sapiens) (UniProt Q16288); experiment: Inhibition of NTRK3 at 1 uM in presence of 10 uM ATP by Select Screen kinase assay relative to untreated control; outline: as §1
[4] = target: Homeodomain-interacting protein kinase 1 (Homo sapiens) (UniProt Q86Z02); experiment: Inhibition of HIPK1 at 1 uM in presence of 10 uM ATP by Select Screen kinase assay relative to untreated control
Outline: (§2)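 Single-concentration profiling at 1 μM against a panel of 220 purified kinases, run as an outsourced SelectScreen kinase profiling service. Activity is expressed as percent inhibition.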

[5] = target: T2, Serine/threonine-protein kinase Nek1 (Homo sapiens) (UniProt Q96PY6); experiment: Inhibition of NEK1 at 1 uM in presence of 10 uM ATP by Select Screen kinase assay relative to untreated control; outline: as §2
T2 sequence (whole entry): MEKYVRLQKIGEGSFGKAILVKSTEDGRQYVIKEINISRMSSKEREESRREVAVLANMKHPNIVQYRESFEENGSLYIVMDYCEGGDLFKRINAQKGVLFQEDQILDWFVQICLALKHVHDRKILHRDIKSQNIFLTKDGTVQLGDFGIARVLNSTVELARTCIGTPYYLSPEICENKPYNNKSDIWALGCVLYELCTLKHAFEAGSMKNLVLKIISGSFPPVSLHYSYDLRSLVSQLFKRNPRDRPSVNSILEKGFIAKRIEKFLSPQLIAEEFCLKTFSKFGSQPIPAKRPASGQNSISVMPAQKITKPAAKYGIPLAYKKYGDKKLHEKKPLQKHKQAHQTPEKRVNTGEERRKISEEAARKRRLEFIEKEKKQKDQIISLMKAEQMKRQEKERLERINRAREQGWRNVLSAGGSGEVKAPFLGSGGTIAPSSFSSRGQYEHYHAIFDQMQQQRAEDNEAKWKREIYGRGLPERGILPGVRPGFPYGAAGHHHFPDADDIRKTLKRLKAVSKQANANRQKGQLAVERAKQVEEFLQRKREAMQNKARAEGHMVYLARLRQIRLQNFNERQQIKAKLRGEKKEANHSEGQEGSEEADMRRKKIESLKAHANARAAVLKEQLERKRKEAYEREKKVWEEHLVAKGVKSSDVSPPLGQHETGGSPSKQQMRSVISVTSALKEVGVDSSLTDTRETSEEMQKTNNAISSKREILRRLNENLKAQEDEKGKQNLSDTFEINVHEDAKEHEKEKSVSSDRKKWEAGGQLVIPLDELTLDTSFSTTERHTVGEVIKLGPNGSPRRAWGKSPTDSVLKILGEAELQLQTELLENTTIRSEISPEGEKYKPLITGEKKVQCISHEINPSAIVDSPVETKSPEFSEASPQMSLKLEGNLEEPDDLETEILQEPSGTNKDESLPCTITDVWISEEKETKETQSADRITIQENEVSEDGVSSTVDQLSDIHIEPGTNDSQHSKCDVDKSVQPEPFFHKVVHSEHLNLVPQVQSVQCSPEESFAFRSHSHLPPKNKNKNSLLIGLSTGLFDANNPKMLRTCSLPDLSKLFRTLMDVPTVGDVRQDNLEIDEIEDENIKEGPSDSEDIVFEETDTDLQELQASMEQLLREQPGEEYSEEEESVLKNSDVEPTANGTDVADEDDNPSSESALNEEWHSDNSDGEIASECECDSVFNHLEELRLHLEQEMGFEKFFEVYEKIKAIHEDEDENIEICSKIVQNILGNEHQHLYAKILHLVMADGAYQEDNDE

[6] = target: Tyrosine-protein kinase Lck (Homo sapiens) (UniProt P06239); experiment: Inhibition of LCK at 1 uM in presence of 10 uM ATP by Select Screen kinase assay relative to untreated control; outline: as §2
[7] = target: Tyrosine-protein kinase Lyn (Homo sapiens) (UniProt P07948); experiment: Inhibition of LYN A at 1 uM in presence of 10 uM ATP by Select Screen kinase assay relative to untreated control; outline: as §2
[8] = target: Leukocyte tyrosine kinase receptor (Homo sapiens) (UniProt P29376); experiment: Inhibition of LTK at 1 uM in presence of 10 uM ATP by Select Screen kinase assay relative to untreated control; outline: as §2
Sequence of Leukocyte tyrosine kinase receptor (Homo sapiens) (P29376 whole entry): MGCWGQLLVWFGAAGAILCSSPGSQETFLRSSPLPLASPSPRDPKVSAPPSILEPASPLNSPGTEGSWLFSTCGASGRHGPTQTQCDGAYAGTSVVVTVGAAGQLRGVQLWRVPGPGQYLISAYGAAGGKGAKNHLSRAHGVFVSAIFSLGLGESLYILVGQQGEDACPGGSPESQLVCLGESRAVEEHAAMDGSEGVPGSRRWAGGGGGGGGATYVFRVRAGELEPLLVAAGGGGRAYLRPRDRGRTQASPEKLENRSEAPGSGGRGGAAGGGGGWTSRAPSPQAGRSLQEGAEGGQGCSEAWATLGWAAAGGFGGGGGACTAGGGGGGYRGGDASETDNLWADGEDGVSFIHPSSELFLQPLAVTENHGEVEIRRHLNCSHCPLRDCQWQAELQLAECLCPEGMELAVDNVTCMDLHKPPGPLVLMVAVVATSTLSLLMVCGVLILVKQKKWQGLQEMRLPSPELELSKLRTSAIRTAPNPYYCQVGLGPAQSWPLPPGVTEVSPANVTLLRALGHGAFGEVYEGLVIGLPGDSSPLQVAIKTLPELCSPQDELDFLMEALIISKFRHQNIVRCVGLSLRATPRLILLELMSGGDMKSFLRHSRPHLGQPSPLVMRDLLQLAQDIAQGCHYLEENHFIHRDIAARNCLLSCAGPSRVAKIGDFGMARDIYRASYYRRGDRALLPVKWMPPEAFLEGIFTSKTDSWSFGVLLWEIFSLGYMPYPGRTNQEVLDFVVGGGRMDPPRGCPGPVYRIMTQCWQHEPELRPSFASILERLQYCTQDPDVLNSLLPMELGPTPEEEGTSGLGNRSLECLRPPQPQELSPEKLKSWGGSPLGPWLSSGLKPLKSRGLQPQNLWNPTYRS

Sequence of Tyrosine-protein kinase Lck (Homo sapiens) (P06239 2-509 limits assumed): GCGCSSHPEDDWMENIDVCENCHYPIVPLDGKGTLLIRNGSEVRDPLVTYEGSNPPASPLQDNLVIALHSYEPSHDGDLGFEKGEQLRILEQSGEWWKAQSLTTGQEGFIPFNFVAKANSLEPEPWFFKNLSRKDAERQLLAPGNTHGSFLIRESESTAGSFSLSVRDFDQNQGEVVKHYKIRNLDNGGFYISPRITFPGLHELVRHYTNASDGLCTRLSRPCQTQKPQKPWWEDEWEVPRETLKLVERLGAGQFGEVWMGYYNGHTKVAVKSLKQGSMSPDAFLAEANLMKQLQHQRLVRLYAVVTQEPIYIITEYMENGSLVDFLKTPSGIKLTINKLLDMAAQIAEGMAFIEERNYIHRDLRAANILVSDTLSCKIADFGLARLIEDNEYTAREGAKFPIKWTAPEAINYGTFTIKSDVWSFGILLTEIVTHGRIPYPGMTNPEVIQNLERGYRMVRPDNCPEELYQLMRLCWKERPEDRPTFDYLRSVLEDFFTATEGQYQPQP
Sequence of Serine/threonine-protein kinase B-raf (Homo sapiens), P15056 [V600E] (P15056 whole entry V600E): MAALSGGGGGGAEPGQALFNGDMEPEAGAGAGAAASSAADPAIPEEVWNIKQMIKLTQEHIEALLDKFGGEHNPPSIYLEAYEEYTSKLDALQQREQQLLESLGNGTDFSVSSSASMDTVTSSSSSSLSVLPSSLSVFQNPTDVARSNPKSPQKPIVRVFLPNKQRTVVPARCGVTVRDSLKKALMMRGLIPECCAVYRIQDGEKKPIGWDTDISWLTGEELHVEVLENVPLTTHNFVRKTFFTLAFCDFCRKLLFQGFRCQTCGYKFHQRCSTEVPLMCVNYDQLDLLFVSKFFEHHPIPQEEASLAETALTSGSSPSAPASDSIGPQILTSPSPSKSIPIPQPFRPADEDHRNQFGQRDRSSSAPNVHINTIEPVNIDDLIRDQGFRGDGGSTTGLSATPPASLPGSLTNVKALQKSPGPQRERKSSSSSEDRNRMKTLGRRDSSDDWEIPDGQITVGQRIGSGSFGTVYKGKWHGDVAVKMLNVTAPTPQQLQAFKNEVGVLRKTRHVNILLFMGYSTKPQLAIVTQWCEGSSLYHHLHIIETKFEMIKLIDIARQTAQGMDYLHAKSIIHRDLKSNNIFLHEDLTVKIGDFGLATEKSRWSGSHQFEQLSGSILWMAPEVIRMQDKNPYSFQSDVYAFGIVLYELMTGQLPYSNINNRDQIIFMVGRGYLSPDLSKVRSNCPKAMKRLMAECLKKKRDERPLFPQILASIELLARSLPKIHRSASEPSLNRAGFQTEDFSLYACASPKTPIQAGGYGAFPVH
Sequence of Tyrosine-protein kinase Lyn (Homo sapiens) (P07948 2-512 limits assumed): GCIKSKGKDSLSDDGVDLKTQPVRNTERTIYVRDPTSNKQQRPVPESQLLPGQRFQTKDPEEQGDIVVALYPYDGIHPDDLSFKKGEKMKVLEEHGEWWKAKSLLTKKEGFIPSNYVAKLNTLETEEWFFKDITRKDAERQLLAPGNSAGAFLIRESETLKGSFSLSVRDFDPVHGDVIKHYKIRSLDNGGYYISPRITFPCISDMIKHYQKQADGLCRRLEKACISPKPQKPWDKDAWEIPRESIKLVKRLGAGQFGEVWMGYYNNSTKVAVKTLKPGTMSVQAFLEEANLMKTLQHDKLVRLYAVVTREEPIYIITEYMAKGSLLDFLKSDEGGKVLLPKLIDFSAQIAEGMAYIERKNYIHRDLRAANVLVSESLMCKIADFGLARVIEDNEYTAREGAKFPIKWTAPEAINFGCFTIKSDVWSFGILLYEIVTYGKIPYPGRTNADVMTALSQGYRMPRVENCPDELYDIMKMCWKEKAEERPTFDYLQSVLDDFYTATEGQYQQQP
Sequence of Homeodomain-interacting protein kinase 1 (Homo sapiens) (Q86Z02 whole entry, looked up): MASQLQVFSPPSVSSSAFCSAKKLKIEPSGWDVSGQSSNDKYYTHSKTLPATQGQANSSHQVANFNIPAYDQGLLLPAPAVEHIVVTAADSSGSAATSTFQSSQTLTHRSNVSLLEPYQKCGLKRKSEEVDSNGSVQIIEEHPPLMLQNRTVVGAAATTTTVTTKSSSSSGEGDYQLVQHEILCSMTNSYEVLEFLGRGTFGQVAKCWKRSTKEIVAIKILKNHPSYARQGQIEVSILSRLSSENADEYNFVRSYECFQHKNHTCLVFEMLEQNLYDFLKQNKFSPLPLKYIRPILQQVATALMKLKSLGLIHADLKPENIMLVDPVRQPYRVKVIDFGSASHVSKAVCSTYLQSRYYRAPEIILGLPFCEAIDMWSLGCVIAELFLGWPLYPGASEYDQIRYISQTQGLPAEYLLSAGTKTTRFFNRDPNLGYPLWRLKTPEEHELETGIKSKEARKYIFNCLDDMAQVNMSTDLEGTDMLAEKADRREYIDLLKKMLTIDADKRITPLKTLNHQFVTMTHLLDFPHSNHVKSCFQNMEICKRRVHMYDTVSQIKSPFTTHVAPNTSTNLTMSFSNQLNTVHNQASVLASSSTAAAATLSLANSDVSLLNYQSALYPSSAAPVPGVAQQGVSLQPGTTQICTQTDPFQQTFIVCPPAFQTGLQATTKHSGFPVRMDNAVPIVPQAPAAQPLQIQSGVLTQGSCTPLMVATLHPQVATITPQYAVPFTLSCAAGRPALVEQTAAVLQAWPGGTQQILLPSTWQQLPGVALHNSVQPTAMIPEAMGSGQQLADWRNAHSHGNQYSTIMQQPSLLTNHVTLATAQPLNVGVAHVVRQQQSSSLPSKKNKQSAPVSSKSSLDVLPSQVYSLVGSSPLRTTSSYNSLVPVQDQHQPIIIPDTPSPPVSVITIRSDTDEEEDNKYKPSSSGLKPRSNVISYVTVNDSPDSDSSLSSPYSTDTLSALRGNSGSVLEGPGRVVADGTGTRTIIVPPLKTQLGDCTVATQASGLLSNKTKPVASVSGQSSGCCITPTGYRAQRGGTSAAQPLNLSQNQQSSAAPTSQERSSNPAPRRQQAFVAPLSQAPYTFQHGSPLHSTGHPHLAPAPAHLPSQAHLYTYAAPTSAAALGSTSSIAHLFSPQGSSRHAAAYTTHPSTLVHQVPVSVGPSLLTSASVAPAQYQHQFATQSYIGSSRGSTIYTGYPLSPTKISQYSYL
Sequence of NT-3 growth factor receptor (Homo sapiens) (Q16288 32-839 limits assumed): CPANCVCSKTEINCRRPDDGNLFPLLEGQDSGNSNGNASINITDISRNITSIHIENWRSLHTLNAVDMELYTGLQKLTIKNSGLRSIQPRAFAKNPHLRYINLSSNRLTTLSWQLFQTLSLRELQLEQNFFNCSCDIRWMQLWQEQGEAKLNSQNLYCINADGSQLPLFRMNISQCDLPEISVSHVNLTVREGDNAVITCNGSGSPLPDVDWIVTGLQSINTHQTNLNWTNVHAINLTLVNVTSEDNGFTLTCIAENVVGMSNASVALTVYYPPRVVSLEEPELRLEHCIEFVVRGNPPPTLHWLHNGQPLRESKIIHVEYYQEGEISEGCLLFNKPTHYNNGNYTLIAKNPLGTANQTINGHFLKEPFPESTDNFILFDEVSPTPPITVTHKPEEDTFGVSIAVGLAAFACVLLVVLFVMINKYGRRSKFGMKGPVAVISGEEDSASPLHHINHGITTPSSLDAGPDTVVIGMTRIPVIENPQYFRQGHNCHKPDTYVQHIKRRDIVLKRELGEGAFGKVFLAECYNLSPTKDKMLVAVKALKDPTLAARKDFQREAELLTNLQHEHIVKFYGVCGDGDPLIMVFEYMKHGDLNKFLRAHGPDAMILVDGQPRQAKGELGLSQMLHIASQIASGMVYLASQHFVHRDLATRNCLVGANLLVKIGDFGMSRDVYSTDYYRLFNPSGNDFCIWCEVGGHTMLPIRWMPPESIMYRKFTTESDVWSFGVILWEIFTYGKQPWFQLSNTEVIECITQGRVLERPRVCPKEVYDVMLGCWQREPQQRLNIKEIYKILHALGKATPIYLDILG

SMILES	inhibition [1] [%]	inhibition [2] [%]	inhibition [3] [%]	inhibition [4] [%]	inhibition [5] [%]	inhibition [6] [%]	inhibition [7] [%]	inhibition [8] [%]
COc1ccccc1N1CCN(c2ncnc3[nH]nc(Br)c23)CC1	17	9	37	34	18	16	13	7
Cc1n[nH]c2ccc(-c3cncc(OC[C@@H](N)Cc4c[nH]c5ccccc45)c3)cc12	78	45	28	68	44	14	8	35
O=C(NCCCNc1nc(Nc2cccc(NC(=O)N3CCCC3)c2)ncc1I)c1cccs1	12	52	80	18	92	30	27	5
